Bioassay records deposited in PubChem by Broad Institute.
HIV Env fusion: inhibitors of HIV-1 Env-driven cell-cell fusion, primary screen, HeLa-JRFL effector, CEM21 target cells, luciferase | inhibition, % at 12.3 µM | 1.1% of 360,000 active | AID 651610, 2012;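 active = mean replicate inhibition score of at least 50 and every replicate individually at or above 50; inconclusive = only one of the two criteria met; inactive = mean below 50 and not all replicates reaching 50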;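 also: 0% = plate neutral controls and 100% = maraviroc near 300 nM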
miR-122 sensor: miR-122 Renilla sensor signal increase in Huh7, primary screen, miR-122 inhibitor project, cell-based, single point, plate reader; Huh7 miR-122 Renilla luciferase sensor, 48 h; neutral wells = 0, positive control = 100; activation (reporter increase), % at 12.5 µM; 0.3% of 340,000 active; AID 602342, 2012;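 active = mean replicate activation score at least 90 and every replicate individually at or above 90; inconclusive = only one of the two criteria met; inactive = neither criterion met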;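 also: higher luciferase means less miR-122 activity so hits act as miR-122 inhibitors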
Rtt109 Vps75: inhibitors of C. albicans Rtt109/Vps75 HAT, primary screen, biochemical, ThioGlo CoA-SH fluorescence, plate reader; Histone acetyltransferase RTT109 (Candida albicans (strain SC5314 / ATCC MYA-2876)), …; purified Rtt109/Vps75, 4 h; inhibition, % at 34.9 µM; 0.16% of 330,000 active;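 active = inhibition of at least 50% in every replicate; inconclusive = best replicate reaches 50% inhibition but some replicates fall short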
Target sequence (Q5AAJ8 whole entry, looked up): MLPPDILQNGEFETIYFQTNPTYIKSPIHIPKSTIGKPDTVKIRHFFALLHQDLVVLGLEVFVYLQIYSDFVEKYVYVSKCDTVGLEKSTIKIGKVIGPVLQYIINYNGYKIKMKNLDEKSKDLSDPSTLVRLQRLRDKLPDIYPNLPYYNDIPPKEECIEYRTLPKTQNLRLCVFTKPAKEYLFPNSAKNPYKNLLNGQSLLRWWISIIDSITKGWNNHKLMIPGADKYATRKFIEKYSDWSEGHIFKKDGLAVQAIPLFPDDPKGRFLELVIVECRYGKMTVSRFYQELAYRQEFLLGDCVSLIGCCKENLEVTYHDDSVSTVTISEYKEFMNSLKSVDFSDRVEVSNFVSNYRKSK
Cneo AK release: Cryptococcus neoformans cell lysis inducers, primary screen, AK release luminescence, single concentration; C. neoformans lysis, adenylate kinase release luminescence, 4 h; normalised: neutral wells 0, clomiphene wells 100; lysis activity, % at 15 µM; 0.2% of 360,000 active; AID 651654, 2012;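 active = mean lysis activity across replicates of at least 80%, whatever share of replicates individually reach that level; inactive = mean lysis activity below 80%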
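Material: C. neoformans cells; Schedule: 4 h static compound exposure, 37 °C, read 1 h post-reagent; Measured by: adenylate kinase release luminescence; Read-out: signal increase indicating cell lysis; Controls: Clomiphene as positive lysis control.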
GSIS activator: GLuc luminescence reporter in INS-1E cells, primary screen for activators of glucose-dependent secretion of insulin; 0.61% of 370,000 active; INS-1E GLuc reporter insulin secretion, 2-3 h; activation, % at 16.6 µM;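 active = lowest replicate activation of at least 40%, so every replicate reaches that level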;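 also: 0% = median of neutral control wells and 100% = median of IBMX positive control wells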
dFosB act: activators of delta FosB homodimer, primary screen, biochemical, fluorescence polarization, TAMRA-CDK5 oligo, single point; Protein FosB (Mus musculus), P13346; purified delta FosB; percent of positive-control signal above neutral wells; activation, % at 25 µM; 0.99% of 340,000 active; AID 493131, 2011;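 active = mean activation above about 17%, with every replicate also reaching it, limit read from the data, passing the limit was not always enough; inconclusive = only one of the two conditions met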
Active calls of the source: *; ? = inconclusive; . = not tested or not shown; [ ] = dose if it differs, or a comment. Hits are enriched below; roughly 2.4% of the tested compounds scored in any of these assays.

SMILES	HIV Env fusion	miR-122 sensor	Rtt109 Vps75	Cneo AK release	GSIS activator	dFosB act
O=C(Nc1ccc(F)cc1F)c1cc(-c2ccc3c(c2)OCO3)on1	-2.9	.	-0.2	2.1	5.1	0.6
CC(=O)N1CCN(c2nnc(-c3ccc(C)cc3)c3ccccc23)CC1	17.3	.	.	.	40.9*	-5.8
COc1ccccc1NC(=O)CCc1c(C)nc2c(-c3ccc(F)cc3)c(C)nn2c1C	?	1.6	-12.2	3.1	-34.1	-23.7
CCN1CCN(c2cc(C)c3cc(NC(=O)CCC(=O)Nc4ccc(OC)cc4OC)ccc3n2)CC1	2.7	-3.0	-2.3	-1.6	5.1	3.3
CC#CC[N+](C)(C)CCCCCCCCCCCC	62.4*	.	25.1	0.2	-35.2	3.9
Cn1nc(C2CC2)cc1NC(=O)C1(C)CCN1C(=O)CC(c1ccccc1)c1ccccc1 (stereo not given)	.	3.3	.	-2.3	-29.1	.
CC(C)NC(=O)N(C)C[C@@H]1Oc2ccc(NC(=O)Cn3cnnn3)cc2CC(=O)N([C@@H](C)CO)C[C@H]1C	-2.1[16.7 µM]	4.9[16.7 µM]	.	1.6	8.1	.
C[C@H]1CN([C@@H](C)CO)C(=O)Cc2cc(NC(=O)Nc3cccc4ccccc34)ccc2O[C@H]1CN(C)S(=O)(=O)c1ccc(F)cc1	58.9*[16.7 µM]	-1.3[16.7 µM]	.	4.7	-1.8	.
CCCCOc1ccc(Nc2cc(Cl)ccc2C(=O)O)cn1	62.8*	.	4.7	-15.7	-32.1	-2.5
COc1ccc(C#Cc2ccc3c(c2)[C@H]2[C@H](CCN2Cc2ccncc2)[C@H](CO)N3)cc1	.	.	.	.	21.7	.
O=C(N/N=C/c1sc(N2CCOCC2)nc1-c1ccccc1)c1ccc(O)cc1	-15.3	.	8.4	.	-0.9	-20.0
CN1C(=O)c2cc(NS(C)(=O)=O)ccc2OC[C@@H]2O[C@@H](CC(=O)O)CC[C@@H]21	.	35.0[16.7 µM]	.	89.9*	6.6	.
COc1cccc(Nc2nc(C(N)CO)cs2)n1 (stereo not given)	16.1	-3.7	.	-0.1	41.5*	.
C[C@H]1CN([C@@H](C)CO)C(=O)c2ccccc2-c2ccccc2CO[C@@H]1CN(C)Cc1ccc(Cl)c(Cl)c1	.	.	.	.	42.5*	.
C[C@@H]1CN([C@@H](C)CO)C(=O)c2cccc(NC(=O)CCCCCC(=O)Nc3ccccc3N)c2O[C@H]1CN(C)S(=O)(=O)c1cn(C)cn1	.	.	.	.	3.9	.
CC(=O)N(C)C[C@H]1Oc2ncccc2C(=O)N(C)C[C@@H]1C	.	.	.	.	4.6	.
C[C@H]1CN([C@@H](C)CO)C(=O)c2cc(-c3cccnc3)cnc2O[C@@H]1CN(C)C(=O)c1cccc(F)c1	-30.8[16.7 µM]	-5.5[16.7 µM]	.	-0.2	26.6	.
CC(NC(=O)C1CCCN1S(=O)(=O)c1ccc2c(c1)n(C)c(=O)c(=O)n2C)c1ccccc1 (stereo not given)	3.6	-2.5	-8.6	-0.3	54.0*	-6.2
CCC(=O)N1CC2(C1)CN(CC1CCOCC1)[C@@H](CO)c1c2c2ccc(OC)cc2n1C	.	.	.	.	-6.5	.
O=C(Nc1ccc(OCC(F)(F)C(F)F)c(C(F)(F)F)c1)c1ccccc1	.	-4.6	-1.8	0.6	.	-13.5
C[C@H]1CN([C@@H](C)CO)S(=O)(=O)c2ccc(-c3cccc(C#N)c3)cc2O[C@H]1CN(C)Cc1cccc(F)c1	74.1*[16.7 µM]	-8.8[16.7 µM]	.	-1.6	-1.1	.
Cc1ccc(NS(=O)(=O)c2cc(-c3cc(C)no3)ccc2C(C)C)nc1	0.2	99.1*	-4.3	0.5	37.1	-7.4
C[C@@H]1CN([C@@H](C)CO)C(=O)c2cc(NC(=O)Nc3ccc4c(c3)OCO4)ccc2O[C@@H](C)CCCCO[C@@H]1CN(C)C(=O)Nc1ccccc1	-10.4[16.7 µM]	7.0[16.7 µM]	.	-2.4	-24.4	.
C[C@@H]1CN([C@H](C)CO)C(=O)Cc2cc(NC(=O)c3ccncc3)ccc2O[C@H]1CN(C)CC1CCCCC1	.	-11.8[16.7 µM]	.	10.9	20.7	.
Cc1ccc(NC(=O)NCc2ccccn2)cc1	-2.5	-0.1	.	3.6	1.0	-4.1
